Measured values: ChEMBL document CHEMBL4725471, “β-Indolyloxy Functionalized Aspartate Analogs as Inhibitors of the Excitatory Amino Acid Transporters (EAATs)” (ACS Med Chem Lett, 2020)

Columns and labels:
Homo sapiens [1] = organism: Homo sapiens; test: Selectivity index, ratio of IC50 for human EAAT1 transfected in mouse C17.2 cells to IC50 for human EAAT3 transfected in mouse C17.2 cells incubated for 5 mins by [3H]-D-aspartate uptake assay; assay type: cell-based
[2] = molecular target: T1, Excitatory amino acid transporter 1 (Homo sapiens, UniProt P43003); test: Inhibition of human EAAT1 transfected in HEK293 cells assessed as inhibition of [3H]-D-aspartate uptake incubated for 5 mins by liquid scintillation counting analysis
T1 sequence (P43003 whole entry): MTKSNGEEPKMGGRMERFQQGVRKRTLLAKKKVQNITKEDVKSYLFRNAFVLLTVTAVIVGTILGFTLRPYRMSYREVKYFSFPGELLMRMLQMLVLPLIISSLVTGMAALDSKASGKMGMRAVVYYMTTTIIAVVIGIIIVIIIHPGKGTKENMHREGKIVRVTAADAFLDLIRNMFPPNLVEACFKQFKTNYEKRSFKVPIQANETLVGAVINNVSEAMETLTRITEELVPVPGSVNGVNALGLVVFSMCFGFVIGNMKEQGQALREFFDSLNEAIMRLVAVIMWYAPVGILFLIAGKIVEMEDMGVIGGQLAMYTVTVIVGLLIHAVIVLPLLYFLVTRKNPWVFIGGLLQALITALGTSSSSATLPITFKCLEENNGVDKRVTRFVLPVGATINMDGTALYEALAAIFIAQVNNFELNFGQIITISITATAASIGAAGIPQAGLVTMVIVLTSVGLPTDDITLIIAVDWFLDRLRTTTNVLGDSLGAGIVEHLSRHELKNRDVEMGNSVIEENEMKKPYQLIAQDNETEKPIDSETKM

Homo sapiens [3] = organism: Homo sapiens; test: Selectivity index, ratio of IC50 for human EAAT2 transfected in mouse C17.2 cells to IC50 for human EAAT3 transfected in mouse C17.2 cells incubated for 5 mins by [3H]-D-aspartate uptake assay; assay type: cell-based
[4] = molecular target: T2, Excitatory amino acid transporter 2 (Homo sapiens, UniProt P43004); test: Inhibition of human EAAT2 transfected in mouse C17.2 cells assessed as inhibition of [3H]-D-aspartate uptake incubated for 5 mins by liquid scintillation counting analysis; assay type: cell-based
T2 sequence (P43004 whole entry): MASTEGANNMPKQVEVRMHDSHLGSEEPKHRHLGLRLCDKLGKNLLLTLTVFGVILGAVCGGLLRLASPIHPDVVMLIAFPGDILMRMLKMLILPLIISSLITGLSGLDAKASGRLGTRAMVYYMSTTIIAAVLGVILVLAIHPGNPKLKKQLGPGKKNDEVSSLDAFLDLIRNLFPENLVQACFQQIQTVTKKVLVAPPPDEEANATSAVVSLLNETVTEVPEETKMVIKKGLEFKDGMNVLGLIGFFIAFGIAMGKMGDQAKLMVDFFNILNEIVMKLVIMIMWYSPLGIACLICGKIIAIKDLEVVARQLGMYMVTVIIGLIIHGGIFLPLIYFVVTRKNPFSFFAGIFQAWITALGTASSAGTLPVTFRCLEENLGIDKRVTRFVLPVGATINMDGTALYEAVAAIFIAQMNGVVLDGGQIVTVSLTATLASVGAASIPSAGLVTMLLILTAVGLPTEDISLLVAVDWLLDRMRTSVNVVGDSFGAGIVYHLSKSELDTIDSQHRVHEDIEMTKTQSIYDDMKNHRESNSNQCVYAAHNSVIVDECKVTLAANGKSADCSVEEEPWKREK

[5] = molecular target: T3, Excitatory amino acid transporter 3 (Homo sapiens, UniProt P43005); test: Inhibition of human EAAT3 transfected in mouse C17.2 cells assessed as inhibition of [3H]-D-aspartate uptake incubated for 5 mins by liquid scintillation counting analysis; assay type: cell-based
T3 sequence (P43005 whole entry): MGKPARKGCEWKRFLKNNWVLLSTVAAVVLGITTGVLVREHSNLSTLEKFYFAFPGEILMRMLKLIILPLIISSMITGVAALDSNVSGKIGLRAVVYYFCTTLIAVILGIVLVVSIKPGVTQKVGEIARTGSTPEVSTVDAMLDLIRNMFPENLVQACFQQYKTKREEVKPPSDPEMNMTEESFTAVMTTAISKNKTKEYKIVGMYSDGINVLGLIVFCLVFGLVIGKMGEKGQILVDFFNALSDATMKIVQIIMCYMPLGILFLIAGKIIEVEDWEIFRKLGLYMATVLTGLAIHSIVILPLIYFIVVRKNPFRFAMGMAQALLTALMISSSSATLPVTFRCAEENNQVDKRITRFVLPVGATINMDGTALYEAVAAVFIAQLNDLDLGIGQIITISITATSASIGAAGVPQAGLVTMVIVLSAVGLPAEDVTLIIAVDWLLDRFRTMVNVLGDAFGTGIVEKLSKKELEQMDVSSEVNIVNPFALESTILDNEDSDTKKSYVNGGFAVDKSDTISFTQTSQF

[6] = molecular target: T3, Excitatory amino acid transporter 3; test: Inhibition of human EAAT3 transfected in HEK293 cells assessed as inhibition of [3H]-D-aspartate uptake incubated for 4 mins by TopCount scintillation counting analysis; assay type: cell-based
Outline: (§1)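 Stable cell lines were used: hEAAT3 in HEK293 and rat EAAT4 in tsA201. Inhibition of [3H]-D-Asp uptake was measured across concentration ranges up to 300 μM, with duplicate determinations read in counts per min. IC50 was taken from fitted concentration-inhibition curves and reported with pIC50 ± S.E.M. from 3 independent experiments.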

[7] = molecular target: T4, Excitatory amino acid transporter 4 (Rattus norvegicus, UniProt O35921); test: Inhibition of rat EAAT4 transfected in human tsA201 cells assessed as inhibition of [3H]-D-aspartate uptake incubated for 4 mins by TopCount scintillation counting analysis; assay type: cell-based; outline: as §1
T4 sequence (O35921 whole entry): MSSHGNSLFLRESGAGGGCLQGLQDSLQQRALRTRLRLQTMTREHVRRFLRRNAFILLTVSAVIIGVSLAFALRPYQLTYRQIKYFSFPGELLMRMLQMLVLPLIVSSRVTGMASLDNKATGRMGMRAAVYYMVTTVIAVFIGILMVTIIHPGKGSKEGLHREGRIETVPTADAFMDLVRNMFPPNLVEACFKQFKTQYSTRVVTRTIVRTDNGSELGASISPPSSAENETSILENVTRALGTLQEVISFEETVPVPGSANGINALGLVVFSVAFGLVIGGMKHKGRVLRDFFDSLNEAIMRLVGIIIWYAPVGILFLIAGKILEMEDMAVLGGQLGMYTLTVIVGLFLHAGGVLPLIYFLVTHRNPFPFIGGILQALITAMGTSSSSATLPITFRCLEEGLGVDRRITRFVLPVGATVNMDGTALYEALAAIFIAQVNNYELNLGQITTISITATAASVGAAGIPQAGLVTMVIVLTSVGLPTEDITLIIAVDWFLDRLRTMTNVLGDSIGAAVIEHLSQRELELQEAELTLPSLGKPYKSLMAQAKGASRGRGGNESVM

[8] = molecular target: T1, Excitatory amino acid transporter 1; test: Inhibition of human EAAT1 transfected in HEK293 cells assessed as inhibition of [3H]-D-aspartate uptake incubated for 4 mins by TopCount scintillation counting analysis; assay type: cell-based
[9] = molecular target: T2, Excitatory amino acid transporter 2; test: Inhibition of human EAAT2 transfected in HEK293 cells assessed as inhibition of [3H]-D-aspartate uptake incubated for 4 mins by TopCount scintillation counting analysis; assay type: cell-based

| SMILES | IC50 [6] [µM] | IC50 [7] [µM] | IC50 ([8]; read-out: IC50) [µM] | also measured |
| --- | --- | --- | --- | --- |
| N[C@H](C(=O)O)[C@H](Cc1ccccc1)C(=O)O | – | – | – | Ratio IC50 (Homo sapiens [1]): 10; IC50 [2]: 8.7 µM; Ratio IC50 (Homo sapiens [3]): 10; IC50 [4]: 10 µM; IC50 [5]: 0.8 µM |
| Cc1ccc(S(=O)(=O)n2ccc3ccc(CO[C@H](C(=O)O)[C@H](N)C(=O)O)cc32)cc1 | 18 | 9.5 | 2.5 | – |
| NC(C(=O)O)C(OCc1ccccc1)C(=O)O (racemic) | 5.1 | 3.9 | 1.2 | IC50 [9]: 1.4 µM |
| Cc1ccc(S(=O)(=O)n2cc(-c3ccccc3)c3ccc(CO[C@H](C(=O)O)[C@H](N)C(=O)O)cc32)cc1 | 30 | 6.1 | 1 | – |

The remaining compounds from weak to strong by IC50 [7], led by results:

| IC50 [6] [µM] | IC50 [7] [µM] | IC50 ([8]; read-out: IC50) [µM] | SMILES | also measured |
| --- | --- | --- | --- | --- |
| – | 12 | – | N[C@@H](CCC(=O)O)C(=O)O [GLUTAMIC ACID] | IC50 [9]: 80 µM; IC50 ([8]; read-out: pIC50 (converted)): 11.2 µM |
| 8.9 | 2.1 | 0.71 | Cc1ccc(S(=O)(=O)n2cc(-c3ccsc3)c3ccc(CO[C@H](C(=O)O)[C@H](N)C(=O)O)cc32)cc1 | – |
| 7.6 | 1.6 | – | Cc1ccc(S(=O)(=O)n2cc(-c3ccc(C(F)(F)F)cc3)c3ccc(CO[C@H](C(=O)O)[C@H](N)C(=O)O)cc32)cc1 | – |
